ChEMBL document CHEMBL3286243, “Polyhydroxyanthraquinones as quorum sensing inhibitors from the guttates of Penicillium restrictum and their analysis by desorption electrospray ionization mass spectrometry” (J Nat Prod, 2014)
Positions of bridges follow the written chain, without caps; N, C: chain ends. Residues, ends and D or L forms follow the SMILES beside them.

Target: T1, Accessory gene regulator protein A (Staphylococcus aureus) (UniProt P0A0I7)
T1 sequence (whole entry): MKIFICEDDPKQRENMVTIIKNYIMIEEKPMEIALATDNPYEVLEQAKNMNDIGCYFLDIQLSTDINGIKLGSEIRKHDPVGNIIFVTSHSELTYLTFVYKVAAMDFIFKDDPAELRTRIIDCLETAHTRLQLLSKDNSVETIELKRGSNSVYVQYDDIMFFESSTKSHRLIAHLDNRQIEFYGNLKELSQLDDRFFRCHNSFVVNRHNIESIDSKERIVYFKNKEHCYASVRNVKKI
Experiment: Inhibition of AGR quorum sensing system-mediated delta toxin production in methicillin-resistant Staphylococcus aureus AH2759 incubated for 15 hrs by Western blotting analysis
Procedure, shortened: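 Cultures from the agr P3-lux plate were pooled and filtered (0.22 μm). Medium (2.5 μL) was run on 15% SDS-PAGE and transferred to PVDF. Blots were blocked overnight at 4 °C in milk/BSA in TBST, then probed 1 h at rt with rabbit anti-delta toxin (1:2000) and HRP anti-rabbit (1:10 000). Detection was chemiluminescence on X-ray film. AIP-2-treated cultures were included.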

Compound	inhibition
CC(C)C[C@@H]1NC(=O)[C@H](CO)NC(=O)[C@H](CO)NC(=O)[C@@H](NC(=O)[C@H](C)NC(=O)[C@H](CC(N)=O)NC(=O)[C@@H](NC(=O)CN)C(C)C)CSC(=O)[C@H](Cc2ccccc2)NC1=O (H-GVNACSSLF; thioester 5-C)	Dose-dependent effect
O=C(O)c1cc(O)c2c(c1)C(=O)c1cc(O)c(O)c(O)c1C2=O	Dose-dependent effect
O=C1c2cc(O)cc(O)c2C(=O)c2c(O)cc(CO)cc21	Dose-dependent effect
CC(=O)C(O)c1cc(O)c2c(c1)C(=O)c1cc(O)cc(O)c1C2=O (centres undefined)	Dose-dependent effect
